From ChEMBL document CHEMBL1687766, “In vitro activity of the new multivalent glycopeptide-cephalosporin antibiotic TD-1792 against vancomycin-nonsusceptible Staphylococcus isolates” (Antimicrob Agents Chemother, 2010) come the findings set out here.

For data set [1], the system named is Staphylococcus aureus. The experiment in a line: Antimicrobial activity against vancomycin-intermediate Staphylococcus aureus isolate NJ992 assessed as bacterial count at 16 times MIC after 24 hrs by colony counting method in presence of 50% human serum. It counts as functional. The gist of the method: (§1)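 Time-kill in triplicate, starting inoculum 5 × 10^6 CFU/ml from a mid-exponential culture. Medium was 50% heat-treated, filtered human serum plus 50% broth, final 25 SMHB for TD-1792 and 50 SMHB for daptomycin. Drug at multiples of MIC. Samples to 24 h were plated on BHI agar for 24 h at 35°C. Value is the log10 CFU/ml change from baseline at 24 h.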

Data set [2] has as its system Staphylococcus aureus. The experiment in a line: Antimicrobial activity against vancomycin-resistant Staphylococcus aureus isolate PA assessed as bacterial count at 8 times MIC after 24 hrs by colony counting method. It counts as functional. The method in brief:
(§2)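 Time-kill in triplicate. Mid-exponential culture (OD600 ~0.3) diluted in supplemented Mueller-Hinton broth to 5 × 10^6 CFU/ml. Daptomycin was run at physiologic calcium, 1.1 to 1.3 mM. […] Samples at 0, 1, 4, 8 and 24 h were diluted in cold saline or vacuum filtered, then spiral-plated on BHI agar for 24 h at 35°C. Value is the log10 CFU/ml change from baseline at 24 h.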

Data set [3] in a line: Plasma protein binding in human in presence of human serum. It counts as ADME, cell-free. Conditions: read-out: PPB (converted).
Data set [4] deals with Staphylococcus aureus. The experiment in a line: Antimicrobial activity against vancomycin-heteroresistant Staphylococcus aureus after 24 hrs by microdilution method. The conditions noted are these: Staphylococcus aureus, 24 h. It counts as functional. The gist of the method:
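Broth microdilution per CLSI, inoculum 5 × 10^5 CFU/ml, Mueller-Hinton broth with 12.5 μg/ml magnesium and 25 μg/ml calcium (SMHB). Daptomycin was instead tested in SMHB at physiologic calcium (final 1.1 to 1.3 mM). Incubation 24 h at 35°C; MIC read; run in duplicate. MBC from 5-μl samples of clear wells plated on BHI agar, 24 h at 35°C.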
For orientation: Broth dilution looks for growth in wells or tubes with falling amounts of substance.

Data set [5] concerns Staphylococcus aureus. The experiment in a line: Antimicrobial activity against vancomycin-resistant Staphylococcus aureus isolate MI assessed as bacterial count at 32 times MIC after 24 hrs by colony counting method. It counts as functional. The method in brief:
as §2

In data set [6] the test system is Staphylococcus aureus. As to the kind of experiment: Antimicrobial activity against vancomycin-resistant Staphylococcus aureus isolate PA assessed as bacterial count at 4 times MIC after 24 hrs by colony counting method in presence of 50% human serum. In kind it is functional. The gist of the method:
as §1

The subject of data set [7] is Staphylococcus aureus. The experiment in a line: Antimicrobial activity against vancomycin-resistant Staphylococcus aureus isolate PA assessed as bacterial count at 16 times MIC after 24 hrs by colony counting method in presence of 50% human serum. In kind it is functional. The method in brief: as §1
Data set [8] has as its system Staphylococcus aureus. The experiment in a line: Antimicrobial activity against methicillin-resistant Staphylococcus aureus infected in patient with complicated skin and skin structure infections assessed as cure rate. In kind it is functional.

Converted amounts (≈) assume the structure as drawn.

By MBC is commonly meant the smallest concentration meeting the test's criterion for killing. A word on the MIC50: it is the lowest concentration that inhibits either 50% of growth or 50% of the strains tested, depending on the study. Higher therefore signals weaker potency. The term MIC90 denotes an inhibitory concentration at the 90% level, which refers to growth in some studies and to a panel of isolates in others. A lower MIC90 goes with greater potency. Regarding `CCCCCCCCCC(=O)N[C@@H](Cc1c[nH]c2ccccc12)C(=O)N[C@H](CC(N)=O)C(=O)N[C@@H](CC(=O)O)C(=O)N[C@@H]1C(=O)NCC(=O)N[C@@H](CCCN)C(=O)N[C@@H](CC(=O)O)C(=O)N[C@H](C)C(=O)N[C@@H](CC(=O)O)C(=O)NCC(=O)N[C@H](CO)C(=O)N[C@@H]([C@H](C)CC(=O)O)C(=O)N[C@@H](CC(=O)c2ccccc2N)C(=O)O[C@@H]1C`, the log10CFU/ml in the data set on Staphylococcus aureus [1] amounted to 5.03. Besides, in the data set with Staphylococcus aureus [2], the log10CFU/ml was found to be 4.95. The fraction unbound in data set [3] was 0.08. In the data set on Staphylococcus aureus [4], this compound yielded a minimum bactericidal concentration (MBC) of 0.25 µg/mL (≈ 0.154 µM), an MIC50 of 1 µg/mL (≈ 0.617 µM) and an MIC90 of 1 µg/mL (≈ 0.617 µM).

`CN[C@H](CC(C)C)C(=O)N[C@H]1C(=O)N[C@@H](CC(N)=O)C(=O)N[C@H]2C(=O)N[C@H]3C(=O)N[C@H](C(=O)N[C@H](C(=O)NCCCO/N=C(\C(=O)N[C@@H]4C(=O)N5C(C(=O)[O-])=C(C[n+]6ccccc6)CS[C@H]45)c4nc(N)sc4Cl)c4cc(O)cc(O)c4-c4cc3ccc4O)[C@H](O)c3ccc(c(Cl)c3)Oc3cc2cc(c3O[C@@H]2O[C@H](CO)[C@@H](O)[C@H](O)[C@H]2O[C@H]2C[C@](C)(N)[C@H](O)[C@H](C)O2)Oc2ccc(cc2Cl)[C@H]1O`: the log10CFU/ml came to 4.76 in the data set on Staphylococcus aureus [1], 5.13 in the data set with Staphylococcus aureus [5], 4.04 in the data set with Staphylococcus aureus [6] and 5.15 in the data set on Staphylococcus aureus [7]. The Activity in the data set with Staphylococcus aureus [8] stood at 94.7%. In addition, the MBC with Staphylococcus aureus [4] worked out at 0.015 µg/mL (≈ 0.00756 µM). In addition, the MIC50 with Staphylococcus aureus [4] came to 0.06 µg/mL (≈ 0.0303 µM). Besides, in the data set on Staphylococcus aureus [4], the MIC90 is 0.125 µg/mL (≈ 0.063 µM).
